Reference: ChEMBL document CHEMBL1649125, “Efficacy of the novel diamidine compound 2,5-Bis(4-amidinophenyl)- furan-bis-O-Methlylamidoxime (Pafuramidine, DB289) against Trypanosoma brucei rhodesiense infection in vervet monkeys after oral administration” (2009)
Calls of active or inactive are those of the source. The rule behind the calls is not given here.

Legend:
[1] = test system: Trypanosoma brucei rhodesiense; experiment: Antitrypanosomal activity against Trypanosoma brucei rhodesiense infected in vervet monkey assessed as body weight change at 3 mg/kg, po administered on day 7 post infection for 5 days; assay type: functional
How it was run: (§1)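 Body weight change is given as percent of the mean preinfection weight (n=3 per group). It was recorded at day 0 p.t., day 28 p.t. and end point. Oral gavage was once daily: 5 days from day 7 p.i., or 10 days from day 28 p.i.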

[2] = test system: Trypanosoma brucei rhodesiense; experiment: Antitrypanosomal activity against Trypanosoma brucei rhodesiense infected in vervet monkey assessed as body weight change at 10 mg/kg, po administered on day 28 post infection for 10 days; assay type: functional; how it was run: as §1
[3] = test system: Trypanosoma brucei rhodesiense; experiment: Antimicrobial activity against Trypanosoma brucei rhodesiense infected in vervet monkeys assessed as cure from infection at 10 mg/kg, po administered on day 7 post infection for 5 days; assay type: functional, organism-based; design: dose 10 mg/kg
How it was run: (§2)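 Vervet monkeys (n=3 per group), infected with T. b. rhodesiense KETRI 2537. Dosed by oral gavage with a suspension once daily for 5 consecutive days from day 7 p.i. Cure meant no trypanosomes over 180 days p.t. in blood (wet film, HCT) or CSF (hemocytometer, centrifugation), with mouse subinoculation of negative samples.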

[4] = test system: Trypanosoma brucei rhodesiense; experiment: Antitrypanosomal activity against Trypanosoma brucei rhodesiense infected in vervet monkey 463 assessed as time to detect CSF parasitosis at 1 mg/kg, po administered on day 7 post infection for 5 days measured after 7 to 14 days; assay type: functional, organism-based; design: dose 1 mg/kg
How it was run: (§3)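 Trypanosomes and white cells in free-flowing CSF were counted by hemocytometer. Negative CSF was centrifuged and re-examined. Samples still negative were inoculated at 0.2 ml intraperitoneally into two mice each. Drug was given once daily by oral gavage: 5 days from day 7 p.i., or 10 days from day 28 p.i.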

[5] = test system: Trypanosoma brucei rhodesiense; experiment: Antitrypanosomal activity against Trypanosoma brucei rhodesiense infected in vervet monkey 463 assessed as time to detect CSF parasitosis at 1 mg/kg, po administered on day 7 post infection for 5 days measured after 14 to 21 days by microscopy; assay type: functional, organism-based; design: dose 1 mg/kg; how it was run: as §3
[6] = test system: Trypanosoma brucei rhodesiense; experiment: Antitrypanosomal activity against Trypanosoma brucei rhodesiense infected in vervet monkey 484 assessed as time to detect CSF parasitosis at 1 mg/kg, po administered on day 7 post infection for 5 days measured after 7 to 14 days; assay type: functional; how it was run: as §3
[7] = test system: Trypanosoma brucei rhodesiense; experiment: Antitrypanosomal activity against Trypanosoma brucei rhodesiense infected in vervet monkey 484 assessed as time to detect CSF parasitosis at 1 mg/kg, po administered on day 7 post infection for 5 days measured after 14 to 21 days by microscopy; assay type: functional; how it was run: as §3
[8] = test system: Trypanosoma brucei rhodesiense; experiment: Antitrypanosomal activity against Trypanosoma brucei rhodesiense infected in vervet monkey 485 assessed as time to detect CSF parasitosis at 1 mg/kg, po administered on day 7 post infection for 5 days measured after 14 to 21 days by microscopy; assay type: functional; how it was run: as §3
[9] = test system: Trypanosoma brucei rhodesiense; experiment: Antitrypanosomal activity against Trypanosoma brucei rhodesiense infected in vervet monkey 482 assessed as time to detect parasitemia in wet films of blood at 3 mg/kg, po administered on day 7 post infection for 5 days by hematocrit centrifugation technique; assay type: functional
How it was run: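 Parasitemia was monitored from 3 days p.i. in ear-prick or inguinal venous blood. Methods were wet-film microscopy (detection limit 10^5 trypanosomes/ml) and hematocrit centrifugation technique (detection limit 10^3 trypanosomes/ml). Drug was given once daily by oral gavage: 5 days from day 7 p.i., or 10 days from day 28 p.i.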

[10] = test system: Trypanosoma brucei rhodesiense; experiment: Antitrypanosomal activity against Trypanosoma brucei rhodesiense infected in vervet monkey 483 assessed as time to detect CSF parasitosis at 3 mg/kg, po administered on day 7 post infection for 5 days measured after 7 to 14 days; assay type: functional; how it was run: as §3
[11] = test system: Trypanosoma brucei rhodesiense; experiment: Antitrypanosomal activity against Trypanosoma brucei rhodesiense infected in vervet monkey 483 assessed as time to detect CSF parasitosis at 3 mg/kg, po administered on day 7 post infection for 5 days measured after 14 to 21 days by microscopy; assay type: functional; how it was run: as §3
[12] = test system: Trypanosoma brucei rhodesiense; experiment: Antitrypanosomal activity against Trypanosoma brucei rhodesiense infected in vervet monkey 454 assessed as cure from infection at 10 mg/kg, po administered on day 7 post infection for 5 days; assay type: functional, organism-based; design: dose 10 mg/kg; how it was run: as §2
[13] = test system: Trypanosoma brucei rhodesiense; experiment: Antitrypanosomal activity against Trypanosoma brucei rhodesiense infected in vervet monkey 471 assessed as time to detect parasitemia at 10 mg/kg, po administered on day 14 post infection for 5 days; assay type: functional
[14] = test system: Trypanosoma brucei rhodesiense; experiment: Antitrypanosomal activity against Trypanosoma brucei rhodesiense infected in vervet monkey 471 assessed as time to detect CSF parasitosis at 10 mg/kg, po administered on day 14 post infection for 5 days measured after 7 to 14 days; assay type: functional, organism-based; design: dose 10 mg/kg
[15] = test system: Trypanosoma brucei rhodesiense; experiment: Antitrypanosomal activity against Trypanosoma brucei rhodesiense infected in vervet monkey 471 assessed as time to detect CSF parasitosis at 10 mg/kg, po administered on day 14 post infection for 5 days measured after 14 to 21 days by microscopy; assay type: functional, organism-based; design: dose 10 mg/kg
[16] = test system: Trypanosoma brucei rhodesiense; experiment: Antitrypanosomal activity against Trypanosoma brucei rhodesiense infected in vervet monkey 520 assessed as time to detect CSF parasitosis at 10 mg/kg, po administered on day 28 post infection for 10 days measured after 7 to 14 days; assay type: functional; how it was run: as §3
[17] = test system: Trypanosoma brucei rhodesiense; experiment: Antitrypanosomal activity against Trypanosoma brucei rhodesiense infected in vervet monkey assessed as body weight change at 1 mg/kg, po administered on day 7 post infection for 5 days measured on day 28 post treatment; assay type: functional; conditions: in the assay text read “day 1 post treatment” for “day 28 post treatment”; how it was run: as §1
[18] = test system: Trypanosoma brucei rhodesiense; experiment: Antitrypanosomal activity against Trypanosoma brucei rhodesiense infected in vervet monkey assessed as body weight change at 10 mg/kg, po administered on day 7 post infection for 5 days measured on day 28 post treatment; assay type: functional; how it was run: as §1
[19] = test system: Trypanosoma brucei rhodesiense; experiment: Antitrypanosomal activity against Trypanosoma brucei rhodesiense infected in vervet monkey assessed as body weight change at 10 mg/kg, po administered on day 14 post infection for 5 days measured on day 28 post treatment; assay type: functional
[20] = test system: Trypanosoma brucei rhodesiense; experiment: Antitrypanosomal activity against Trypanosoma brucei rhodesiense infected in vervet monkey assessed as change in packed cell volume at 10 mg/kg, po administered on day 7 post infection for 5 days; assay type: functional
How it was run: (§4)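 Vervet monkeys, three per group, were infected intravenously with T. b. rhodesiense KETRI 2537. From day 7 p.i., a drug suspension was given by oral gavage once daily for 5 consecutive days. Packed cell volume was expressed as % change from the group's mean preinfection value. PCV was read at day 0 p.t., day 28 p.t. and endpoint, with follow-up to 180 days p.t.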

[21] = test system: Trypanosoma brucei rhodesiense; experiment: Antitrypanosomal activity against Trypanosoma brucei rhodesiense infected in vervet monkey assessed as change in packed cell volume at 1 mg/kg, po administered on day 7 post infection for 5 days measured on day 28 post treatment; assay type: functional; how it was run: as §4
[22] = test system: Trypanosoma brucei rhodesiense; experiment: Antitrypanosomal activity against Trypanosoma brucei rhodesiense infected in vervet monkey assessed as change in packed cell volume at 3 mg/kg, po administered on day 7 post infection for 5 days measured on day 28 post treatment; assay type: functional; how it was run: as §4
[23] = test system: Trypanosoma brucei rhodesiense; experiment: Antitrypanosomal activity against Trypanosoma brucei rhodesiense infected in vervet monkey assessed as change in packed cell volume at 10 mg/kg, po administered on day 28 post infection for 10 days measured on day 28 post treatment; assay type: functional
How it was run: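 Three vervet monkeys were infected intravenously with T. b. rhodesiense KETRI 2537 and treated in late-stage disease. From day 28 p.i., a drug suspension was given by oral gavage once daily for 10 consecutive days. PCV was reported as % change from the mean preinfection value at day 0 p.t., day 28 p.t. and endpoint. Monitoring continued up to 180 days p.t.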

[24] = test system: Trypanosoma brucei rhodesiense; experiment: Antitrypanosomal activity against Trypanosoma brucei rhodesiense infected in vervet monkey 478 assessed as cure from infection at 10 mg/kg, po administered on day 14 post infection for 5 days

Q: Which results are given for `CONC(=N)c1ccc(-c2ccc(-c3ccc(C(=N)NOC)cc3)o2)cc1` [PAFURAMIDINE]?
A: Activity [1]: -5%; Activity [2]: -10.5%; Activity [3]: Active; Time [4]: inactive; Time [5]: inactive; Time [6]: 7 days; Time [7]: 14 days; Time [8]: 21 days; Time [9]: 79 days; Time [10]: 69 days; Time [11]: 55 days; Time [12]: Active; Time [13]: 56 days; Time [14]: inactive; Time [15]: inactive; Time [16]: 119 days; Activity [17]: -2.1%; Activity [18]: 0%; Activity [19]: -5.2%; Activity [20]: -5.8%; Activity [21]: -17%; Activity [22]: -2.9%; Activity [23]: -9.1%; Time [24]: Active
